For series [1], the system named is Rattus norvegicus. Kind of series: Antiarthritic effect in Lewis rat adjuvant-induced arthritis model synovial infiltrating cells restimulated with sonicated Mtb post isolation assessed as reduction in MIP-1alpha production at 200 ug, ip starting from arthritis onset and continued uninterrupted until study end by cytokine multiplex assay. Format: functional, organism-based. In a few lines:
(§1)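 Male Lewis rats were immunized s.c. with heat-killed Mtb H37Ra (1.5 mg/rat) in mineral oil. From arthritis onset they received 200 μg/rat i.p. daily (DMSO stock diluted in PBS); controls got 1.2% DMSO in PBS. On d 18, draining lymph node or synovial-infiltrating cells were cultured at 1.5 × 10^6/well in 2% FBS medium ± sonicated Mtb (10 μg/ml) for 24 h. Supernatants were analysed by multiplex.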

Series [2] has as its system Rattus norvegicus. Kind of series: Increase in CCR1 expression in Lewis rat adjuvant-induced arthritis model spleen adherent cells restimulated with sonicated Mtb post isolation at 200 ug, ip starting from arthritis onset and continued uninterrupted until study end by qPCR relative baseline expression. In kind it is functional, organism-based. In a few lines:
(§2)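 From onset of Mtb-induced arthritis, rats received 200 μg/rat i.p. daily or vehicle. Spleen adherent cells harvested on d 18 (1.5–2.0 × 10^6 cells/well) were cultured in medium or with sonicated Mtb (10 μg/ml) for 24 h. Receptor mRNA was quantified by qPCR after TRIzol RNA isolation and cDNA synthesis, normalized to HGPRT and reported as relative message.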
In general terms: In qPCR the cycle at which signal appears reflects the starting amount.

In series [3] the test system is Rattus norvegicus. Kind of series: Antiarthritic effect in Lewis rat adjuvant-induced arthritis model spleen adherent cells restimulated with sonicated Mtb post isolation assessed as reduction in CXCR1 expression at 200 ug, ip starting from arthritis onset and continued uninterrupted until study end by qPCR analysis. In kind it is functional, organism-based. In a few lines:
as §2

Series [4] in a line: Increase in CCR1 protein surface expression in sonicated Mtb-stimulated spleen adherent cells isolated Inhibition of cell migration of RANTES-stimulated spleen adherent cells isolated from Lewis rat adjuvant-induced arthritis model at 0. 3 uM by Transwell cell migration assay. Format: functional. In short, it runs like this:
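Transwell assay with 8-μm polycarbonate inserts. Spleen adherent cells (1 × 10^6) from arthritic rats were placed in the upper chamber; the lower chamber held serum-free RPMI with RANTES (50 ng/ml) ± compound (0.1, 0.3 μM). Cells migrated 24 h at 37 °C, 5% CO2. Lower-surface cells were fixed in 4% formaldehyde, DAPI-stained, imaged at 10× and counted by image analysis. RANTES alone was set as 100%.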

In series [5] the test system is Rattus norvegicus. Kind of series: Antiarthritic effect in Lewis rat adjuvant-induced arthritis model serum assessed as reduction in TNFalpha production at 200 ug, ip starting from arthritis onset and continued uninterrupted until study end by cytokine multiplex assay. Format: functional, organism-based. In a few lines: (§3)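 Arthritic Lewis rats (Mtb 1.5 mg s.c. in mineral oil) were given 200 μg/rat i.p. daily from onset until the day before harvest; controls received DMSO/PBS vehicle. On d 18, blood was taken by cardiac puncture after euthanasia and serum stored at −80 °C. Serum pooled from 4 rats was assayed in triplicate by multiplex.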

Series [6] has as its system Rattus norvegicus. Briefly: Antiarthritic effect in Lewis rat adjuvant-induced arthritis model spleen adherent cells restimulated with sonicated Mtb post isolation assessed as reduction in IL-1beta production at 200 ug, ip starting from arthritis onset and continued uninterrupted until study end by cytokine multiplex assay. In kind it is functional, organism-based. In a few lines: (§4)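 Mtb-immunized male Lewis rats were dosed 200 μg/rat i.p. daily from arthritis onset (vehicle: 1.2% DMSO/PBS). Spleen adherent cells were prepared on d 18, plated at 1.5 × 10^6/well in 2% FBS medium and restimulated with sonicated Mtb (10 μg/ml) for 24 h. Supernatant chemokines and cytokines were measured by Luminex multiplex. Mean ± SD of triplicates from 4–5 rats.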

Series [7] relates to Rattus norvegicus. Briefly: Antiarthritic effect in Lewis rat adjuvant-induced arthritis model lymph node cells restimulated with sonicated Mtb post isolation assessed as reduction in IL-1beta production at 200 ug, ip starting from arthritis onset and continued uninterrupted until study end by cytokine multiplex assay. In kind it is functional, organism-based. In a few lines:
as §1

For series [8], the species on record is Rattus norvegicus. Briefly: Antiarthritic effect in IL-1beta-stimulatedspleen adherent cells isolated from Lewis rat adjuvant-induced arthritis model assessed as reduction in TNFalpha production pre-incubated with compound for 30 mins before stimulation with IL-1beta for 48 hrs by multiplex assay. Format: functional, tissue-based. Particulars: Spleen.
Series [9] concerns Rattus norvegicus. Briefly: Antiarthritic effect in Lewis rat adjuvant-induced arthritis model spleen adherent cells restimulated with sonicated Mtb post isolation assessed as reduction in CCR6 expression at 200 ug, ip starting from arthritis onset and continued uninterrupted until study end by qPCR. Format: functional, organism-based. In short, it runs like this: as §2
In series [10] the test system is Rattus norvegicus. Kind of series: Antiarthritic effect in Lewis rat adjuvant-induced arthritis model lymph node cells restimulated with sonicated Mtb post isolation assessed as reduction in IL6 production at 200 ug, ip starting from arthritis onset and continued uninterrupted until study end by cytokine multiplex assay. In kind it is functional, organism-based. In a few lines: as §1

Series [11] concerns Rattus norvegicus. Briefly: Antiarthritic effect in Lewis rat adjuvant-induced arthritis model synovial infiltrating cells restimulated with sonicated Mtb post isolation assessed as reduction in TNFalpha production at 200 ug, ip starting from arthritis onset and continued uninterrupted until study end by cytokine multiplex assay. In kind it is functional, organism-based. In short, it runs like this:
as §1

For series [12], the system named is Rattus norvegicus. Kind of series: Antiarthritic effect in Lewis rat adjuvant-induced arthritis model lymph node cells restimulated with sonicated Mtb post isolation assessed as reduction in MIP-1alpha production at 200 ug, ip starting from arthritis onset and continued uninterrupted until study end by cytokine multiplex assay. In kind it is functional, organism-based. In short, it runs like this: as §1

Series [13] concerns Rattus norvegicus. Kind of series: Antiarthritic effect in Lewis rat adjuvant-induced arthritis model synovial infiltrating cells restimulated with sonicated Mtb post isolation assessed as reduction in RANTES production at 200 ug, ip starting from arthritis onset and continued uninterrupted until study end by cytokine multiplex assay. In kind it is functional, organism-based. In short, it runs like this:
as §1

The subject of series [14] is Rattus norvegicus. Kind of series: Antiarthritic effect in Lewis rat adjuvant-induced arthritis model spleen adherent cells restimulated with sonicated Mtb post isolation assessed as reduction in CXCR4 expression at 200 ug, ip starting from arthritis onset and continued uninterrupted until study end by qPCR. In kind it is functional, organism-based. In short, it runs like this:
as §2

Series [15] is filed under the species Rattus norvegicus. Kind of series: Antiarthritic effect in IL-1beta-stimulatedspleen adherent cells isolated from Lewis rat adjuvant-induced arthritis model assessed as reduction in RANTES production pre-incubated with compound for 30 mins before stimulation with IL-1beta for 48 hrs by multiplex assay. To be noted: Spleen. Format: functional, tissue-based.

The species named for series [16] is Rattus norvegicus. Kind of series: Increase in CCR1 expression in sonicated Mtb-stimulated spleen adherent cells isolated from Lewis rat adjuvant-induced arthritis model pre-incubated with compound before stimulation with sonicated Mtb for 24 hrs by qPCR. Format: functional, tissue-based. In short, it runs like this: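 Spleen adherent cells (1.5–2.0 × 10^6 cells/well) came from an untreated arthritic Lewis rat. They were restimulated 24 h with sonicated Mtb (10 μg/ml) with or without compound at 0.1 and 0.3 μM. CCR1 mRNA was measured by qPCR, normalized to HPRT and expressed as relative message.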

Series [17] has as its system Rattus norvegicus. Briefly: Antiarthritic effect in Lewis rat adjuvant-induced arthritis model spleen adherent cells restimulated with sonicated Mtb post isolation assessed as reduction in GRO/KC production at 200 ug, ip starting from arthritis onset and continued uninterrupted until study end by cytokine multiplex assay. In kind it is functional, organism-based. In short, it runs like this:
as §4

The subject of series [18] is Rattus norvegicus. Kind of series: Antiarthritic effect in Lewis rat adjuvant-induced arthritis model synovial infiltrating cells restimulated with sonicated Mtb post isolation assessed as reduction in GRO/KC production at 200 ug, ip starting from arthritis onset and continued uninterrupted until study end by cytokine multiplex assay. Format: functional, organism-based. In a few lines: as §1

The test system of series [19] is Rattus norvegicus. Briefly: Antiarthritic effect in Lewis rat adjuvant-induced arthritis model spleen adherent cells restimulated with sonicated Mtb post isolation assessed as reduction in MIP-1alpha production at 200 ug, ip starting from arthritis onset and continued uninterrupted until study end by cytokine multiplex assay. Format: functional, organism-based. In short, it runs like this: as §4

In series [20] the test system is Rattus norvegicus. Kind of series: Toxicity in Lewis rat adjuvant-induced arthritis model serum assessed as increase in MCP1 production at 200 ug, ip starting from arthritis onset and continued uninterrupted until study end by cytokine multiplex assay. Format: organism-based. To be noted: in vivo. In short, it runs like this:
as §3

The structures appear in SMILES notation. Activity calls are given as the source filed them. No cut-off for these calls is given here.

`CC1=C(O)C(=O)C=C2C1=CC=C1[C@@]2(C)CC[C@@]2(C)[C@@H]3C[C@](C)(C(=O)O)CC[C@]3(C)CC[C@]12C` [CELASTROL]: the outcome in [1], in [7], in [10], in series [11], in [12] and in series [13] was inactive. The outcome in [18] and in series [19] was inactive. In addition, the result in series [2], in [3], in series [5], in [6], in [9] and in [14] was Active. For the same compound, the outcome in [17] was Active. Besides, the “inhibition (INH)” value in [4] is 63%. Besides, the Activity entry in series [8] was “Dose-dependent effect”; in [15] it was “Dose-dependent effect”; in series [16] it was “Dose-dependent effect”; in [20] it was “Toxic”.

These data come from ChEMBL document CHEMBL2086325, “Suppression of autoimmune arthritis by Celastrus-derived Celastrol through modulation of pro-inflammatory chemokines” (Bioorg Med Chem, 2012).
